Data set [1] has as its target T1, AChE (Homo sapiens, UniProt P22303). The data set is described as follows: In vitro AChE inhibitory activity. The class given is biochemical. The settings on record: for AChE IC50: mean ± SD (n = 3).
Another data set concerns the target BuChE (Homo sapiens, UniProt P06276). Kind of data set: In vitro BuChE inhibitory activity. The class given is biochemical. The settings on record: for BuChE IC50: mean ± SD (n = 3).
The target of a further data set is BACE1 (Homo sapiens, UniProt P56817). The data set is described as follows: BACE1 inhibitory activity, FRET-based assay kit. The data set is classed as biochemical.
Sequence of BACE1 (P56817 46-501): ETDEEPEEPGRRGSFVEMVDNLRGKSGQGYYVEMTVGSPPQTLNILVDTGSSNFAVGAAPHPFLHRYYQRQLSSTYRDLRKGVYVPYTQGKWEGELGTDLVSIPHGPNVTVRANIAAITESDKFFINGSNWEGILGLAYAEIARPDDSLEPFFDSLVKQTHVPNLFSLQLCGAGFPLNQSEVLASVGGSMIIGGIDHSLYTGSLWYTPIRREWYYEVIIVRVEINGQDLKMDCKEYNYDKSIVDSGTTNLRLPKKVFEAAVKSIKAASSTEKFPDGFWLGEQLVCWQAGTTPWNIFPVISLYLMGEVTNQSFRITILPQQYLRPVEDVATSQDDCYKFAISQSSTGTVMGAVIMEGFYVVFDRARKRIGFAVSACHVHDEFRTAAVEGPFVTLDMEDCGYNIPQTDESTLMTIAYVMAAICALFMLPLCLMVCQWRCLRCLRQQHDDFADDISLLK
Data set [2] is described as follows: Metal chelating activity by UV-visible spectrometry, mole ratio method. The class given is physicochemical. As to conditions: UV 200-600 nm, methanol, 5d 20 μM, Fe3+ 0-50 μM, 30 min room temperature. In a few lines:
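Test compound (20 μM in absolute methanol) was titrated with FeCl3 (0–50 μM Fe3+) and incubated 30 min at room temperature. UV absorption from 200 to 600 nm was recorded with and without Fe3+ in a 1 cm quartz cuvette. Complex stoichiometry was taken from the mole ratio method.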

The target in data set [3] is T1, AChE. Kind of data set: Kinetic characterization of AChE inhibition. The data set is classed as biochemical.

“Also recorded” adds a separate entry of the source.

T1 sequence (P22303 32-614): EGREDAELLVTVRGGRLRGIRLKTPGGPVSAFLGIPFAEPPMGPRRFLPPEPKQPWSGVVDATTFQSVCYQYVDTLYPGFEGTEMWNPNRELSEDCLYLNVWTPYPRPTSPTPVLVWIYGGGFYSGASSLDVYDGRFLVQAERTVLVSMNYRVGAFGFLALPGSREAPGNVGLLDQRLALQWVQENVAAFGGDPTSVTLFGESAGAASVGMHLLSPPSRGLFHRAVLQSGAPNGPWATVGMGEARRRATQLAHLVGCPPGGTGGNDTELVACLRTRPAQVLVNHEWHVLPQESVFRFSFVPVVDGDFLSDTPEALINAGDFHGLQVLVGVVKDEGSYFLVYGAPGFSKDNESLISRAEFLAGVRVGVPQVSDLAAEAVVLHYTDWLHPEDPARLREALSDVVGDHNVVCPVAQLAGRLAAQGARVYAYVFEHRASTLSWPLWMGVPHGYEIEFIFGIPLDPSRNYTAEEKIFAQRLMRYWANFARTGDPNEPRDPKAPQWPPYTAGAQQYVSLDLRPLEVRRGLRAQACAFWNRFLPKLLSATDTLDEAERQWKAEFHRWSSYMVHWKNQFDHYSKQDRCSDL
Sequence of BuChE (P06276 29-602): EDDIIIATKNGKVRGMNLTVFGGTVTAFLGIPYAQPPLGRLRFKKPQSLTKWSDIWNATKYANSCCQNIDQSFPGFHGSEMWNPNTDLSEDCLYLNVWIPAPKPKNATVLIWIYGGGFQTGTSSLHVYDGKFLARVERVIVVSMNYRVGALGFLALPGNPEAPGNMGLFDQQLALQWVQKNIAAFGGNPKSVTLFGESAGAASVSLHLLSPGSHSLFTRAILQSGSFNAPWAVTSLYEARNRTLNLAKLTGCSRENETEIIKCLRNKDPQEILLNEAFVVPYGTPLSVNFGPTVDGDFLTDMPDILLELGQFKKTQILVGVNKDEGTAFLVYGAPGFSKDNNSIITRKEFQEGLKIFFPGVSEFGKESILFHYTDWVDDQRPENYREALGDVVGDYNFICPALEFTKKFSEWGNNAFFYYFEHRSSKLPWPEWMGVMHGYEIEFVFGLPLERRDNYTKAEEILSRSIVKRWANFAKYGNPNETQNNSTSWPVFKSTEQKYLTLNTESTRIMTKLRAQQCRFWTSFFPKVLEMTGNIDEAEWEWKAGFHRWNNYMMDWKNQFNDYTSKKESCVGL

Regarding `Cn1cc(-c2cc(C(=O)NN=Cc3ccccc3F)no2)c2ccccc21` [Compound 5h, N'-(2-Fluorobenzylidene)-5-(1-methyl-1H-indol-3-yl)isoxazole-3-carbohydrazide], on AChE [1], the “AChE IC50” value is on record as “no potency”.

Consider `Cn1cc(-c2cc(C(=O)NN=Cc3ccccc3Cl)no2)c2ccccc21` [Compound 5i, N'-(2-Chlorobenzylidene)-5-(1-methyl-1H-indol-3-yl)isoxazole-3-carbohydrazide], for which the “AChE IC50” value at AChE [1] is “no potency”.

As usually defined, the IC50 is the concentration needed to halve the response being measured. `Cn1cc(-c2cc(C(=O)NN=Cc3cccc([N+](=O)[O-])c3)no2)c2ccccc21` [Compound 5k, N'-(3-Nitrobenzylidene)-5-(1-methyl-1H-indol-3-yl)isoxazole-3-carbohydrazide] gave an IC50 against BuChE of 71.3 ± 0.76 µM.

Turning to `Cn1cc(-c2cc(C(=O)NN=Cc3ccccc3O)no2)c2ccccc21` [Compound 5b, N'-(2-Hydroxybenzylidene)-5-(1-methyl-1H-indol-3-yl)isoxazole-3-carbohydrazide], the figures for the half-maximal inhibitory concentration (IC50) at BACE1 and on BuChE were 2.79 ± 0.52 µM and 92.8 ± 2.29 µM, respectively.

With `Cn1cc(-c2cc(C(=O)NN=Cc3ccccc3)no2)c2ccccc21` [Compound 5a, N'-Benzylidene-5-(1-methyl-1H-indol-3-yl)isoxazole-3-carbohydrazide], the “AChE IC50” value on AChE [1] was “no inhibitory potencies”. Further, on BuChE, the “BuChE IC50” value was “no inhibitory potencies”.

For `Cn1cc(-c2cc(C(=O)NN=Cc3cccc(Br)c3)no2)c2ccccc21` [Compound 5j, N'-(3-Bromobenzylidene)-5-(1-methyl-1H-indol-3-yl)isoxazole-3-carbohydrazide], the “AChE IC50” value on AChE [1] was “no potency”. On BACE1, this molecule displayed a 50% inhibitory concentration (IC50) of 1.99 ± 0.15 µM.

The Ki is the equilibrium dissociation constant of an inhibitor or competing ligand from its target. For `COc1cccc(C=NNC(=O)c2cc(-c3cn(C)c4ccccc34)on2)c1` [Compound 5d, N'-(3-Methoxybenzylidene)-5-(1-methyl-1H-indol-3-yl)isoxazole-3-carbohydrazide], the results for the IC50 against AChE [1] and against BACE1 were 29.5 ± 0.31 µM and 2.85 ± 0.09 µM, respectively. Moreover, the “metal chelating ability against Fe3+” value in data set [2] was “had biometal chelation ability”. Further, the Ki on AChE [3] turned out to be 19.3 µM. Moreover, the “inhibition pattern on AChE” value against AChE [3] (Lineweaver-Burk: Km increased, Vmax unchanged) is listed as “competitive”. In addition, the “BuChE IC50” value at BuChE is “no notable inhibition; also recorded: no potency”.

For `COc1cccc(C=NNC(=O)c2cc(-c3cn(C)c4ccccc34)on2)c1O` [Compound 5g, N'-(2-Hydroxy-3-methoxybenzylidene)-5-(1-methyl-1H-indol-3-yl)isoxazole-3-carbohydrazide], the IC50 against AChE [1] came to 63.8 ± 4.04 µM.

The values are drawn from paper PMC11387822 (Scientific Reports, 2024).
